Reference: ChEMBL document CHEMBL4825662 (J Med Chem, 2021)
pEC50: −log10 of the molar value. Converted amounts (≈) assume the structure as drawn. One block for each molecule: values may come before it.

Legend:
[1] = Half life in human liver microsomes preincubated followed by NADPH addition and measured up to 45 mins by LC-MS/MS analysis; type: ADME, Microsome
[2] = Half life in CD1 mouse at 10 mg/kg, po measured after 0.083 to 24 hrs by UHPLC-TOF method; type: ADME, organism-based; conditions: in vivo, time 0.083-24 hrs
[3] = Tmax in Beagle dog at 3 mg/kg, […] by UHPLC-TOF method; type: ADME, organism-based, Canis lupus familiaris; conditions: in vivo, po
[4] = Half life in CD1 mouse at 1 mg/kg, iv measured after 0.03 to 24 hrs by UHPLC-TOF method; type: ADME, organism-based; conditions: in vivo, time 0.03-24 hrs
[5] = Intrinsic clearance in human liver microsomes preincubated followed by NADPH addition and measured up to 45 mins by LC-MS/MS analysis; type: ADME, Microsome
[6] = Apparent permeability across apical to basolateral side in MDCK-MDR1 cells at 10 uM measured at 60 mins by LC-MS/MS analysis; type: ADME, cell-based, Canis lupus familiaris; conditions: dog
[7] = Protein binding in human plasma assessed as unbound fraction at 5 uM by LC-MS/MS analysis based equilibrium dialysis method; type: ADME, cell-free
[8] = Half life in Beagle dog at 3 mg/kg, po measured after 0.03 to 24 hrs by UHPLC-TOF method; type: ADME, organism-based, Canis lupus familiaris; conditions: in vivo, time 0.03-24 hrs
[9] = Oral bioavailability in Beagle dog at 3 mg/kg measured after 0.03 to 24 hrs by UHPLC-TOF method; type: ADME, organism-based, Canis lupus familiaris; conditions: in vivo, 3 mg/kg, time 0.03-24 hrs
Outline: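 Dogs examined by a veterinary surgeon before each session, fed 2 h post-dose, water ad libitum, dosed as amorphous-solid suspension. Serial blood into heparinized tubes, centrifuged at 4 °C for 10 min at 3000g; plasma snap-frozen at −20 °C. IV sampling 2 min–24 h, oral 15 min–24 h. Plasma analysed by UHPLC-quadrupole-TOF MS.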

[10] = Cytotoxicity against human HepG2 cells by MTT assay; type: cell-based
Outline: (§1)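 Viability was assessed by MTT after culture with compound at 0.01 nM to 100 μM, run in parallel with plaque reduction assays. Values are the average of at least two testing occasions.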

[11] = Intrinsic clearance in rat hepatocytes at 3 uM assessed per million cells measured up to 60 mins by LC-MS/MS analysis; type: ADME, cell-based, Hepatocyte; conditions: read-out: CLH
[12] = Cmax in Beagle dog at 3 mg/kg, po measured after 0.03 to 24 hrs by UHPLC-TOF method; type: ADME, organism-based, Canis lupus familiaris; parameters: route oral, dose 3 mg/kg, time 0.03-24 hrs; conditions: in vivo
[13] = Cmax in CD1 mouse at 10 mg/kg, po measured after 0.083 to 24 hrs by UHPLC-TOF method; type: ADME, organism-based; parameters: route oral, time 0.083-24 hrs, dose 10 mg/kg; conditions: in vivo
[14] = Half life in rat hepatocytes at 3 uM measured up to 60 mins by LC-MS/MS analysis; type: ADME, cell-based, Hepatocyte
[15] = Volume of distribution at steady state in CD1 mouse at 1 mg/kg, iv measured after 0.083 to 24 hrs by UHPLC-TOF method; type: ADME, organism-based; conditions: in vivo, time 0.083-24 hrs, read-out: Vdss
Outline: (§2)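 Male CD-1 mice, acclimatized and individually housed, dosed IV and PO as amorphous-solid suspension. Terminal cardiac-puncture blood into heparinized tubes on wet ice, centrifuged at 4 °C within 15 min; plasma snap-frozen at −20 °C. IV arm sampled 2 min–24 h, oral arm 5 min–24 h. Plasma analysed by UHPLC-quadrupole-TOF MS.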

[16] = Apparent permeability across basolateral side to apical side in MDCK-MDR1 cells at 10 uM measured at 60 mins by LC-MS/MS analysis; type: ADME, cell-based, Canis lupus familiaris; conditions: dog
[17] = Tmax in CD1 mouse at 10 mg/kg, po measured after 0.083 to 24 hrs by UHPLC-TOF method; type: ADME, organism-based; conditions: in vivo, time 0.083-24 hrs; outline: as §2
[18] = Intrinsic clearance in human hepatocytes at 3 uM assessed per million cells measured up to 60 mins by LC-MS/MS analysis; type: ADME, cell-based, Hepatocyte; conditions: read-out: CLH
[19] = Thermodynamic solubility in PBS at 1 to 100 uM at pH 7.4 by HPLC-UV method; type: physicochemical; conditions: dose 1-100 µM, read-out: Therm_solubility
[20] = Half life in Beagle dog at 0.3 mg/kg, iv measured after 0.03 to 24 hrs by UHPLC-TOF method; type: ADME, organism-based, Canis lupus familiaris; conditions: in vivo, time 0.03-24 hrs
Outline: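 Dogs dosed IV as a suspension of amorphous solid. Serial blood at 2, 5, 15 min and 1, 2, 4, 8, 12, 24 h into heparinized tubes, centrifuged at 4 °C for 10 min at 3000g. Plasma snap-frozen and stored at −20 °C, then analysed by UHPLC-TOF.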

[21] = Intrinsic clearance in Beagle dog hepatocytes at 3 uM assessed per million cells measured up to 60 mins by LC-MS/MS analysis; type: ADME, cell-based, Canis lupus familiaris, Hepatocyte; conditions: read-out: CLH
[22] = Intrinsic clearance in Beagle dog liver microsomes preincubated followed by NADPH addition and measured up to 45 mins by LC-MS/MS analysis; type: ADME, Canis lupus familiaris, Microsome
[23] = Intrinsic clearance in Sprague-Dawley rat liver microsomes preincubated followed by NADPH addition and measured up to 45 mins by LC-MS/MS analysis; type: ADME, Microsome
[24] = Oral bioavailability in CD1 mouse at 10 mg/kg measured after 0.03 to 24 hrs by UHPLC-TOF method; type: ADME, organism-based; conditions: in vivo, time 0.03-24 hrs; outline: as §2
Human orthopneumovirus [25] = assay: Antiviral activity against Respiratory syncytial virus A2 infected in human Huh7 cells by Plaque reduction assay; type: functional, organism-based; conditions: A2, Huh-7
Outline: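 Huh-7 cells were infected with RSV strain A2 in the presence of compound. Values are the average of at least two testing occasions.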

[26] = Efflux ratio of apparent permeability in MDCK-MDR1 cells at 10 uM measured at 60 mins by LC-MS/MS analysis; type: ADME, cell-based, Canis lupus familiaris; conditions: dog
[27] = Protein binding in rat plasma assessed as unbound fraction at 5 uM by LC-MS/MS analysis based equilibrium dialysis method; type: ADME, cell-free
[28] = Clearance in Beagle dog at 0.3 mg/kg, iv measured after 0.03 to 24 hrs by UHPLC-TOF method; type: ADME, organism-based, Canis lupus familiaris; conditions: in vivo, time 0.03-24 hrs
[29] = Half life in human hepatocytes at 3 uM measured up to 60 mins by LC-MS/MS analysis; type: ADME, cell-based, Hepatocyte
[30] = Half life in Beagle dog liver microsomes preincubated followed by NADPH addition and measured up to 45 mins by LC-MS/MS analysis
[31] = Protein binding in dog plasma assessed as unbound fraction at 5 uM by LC-MS/MS analysis based equilibrium dialysis method; type: ADME, cell-free, Canis lupus familiaris
[32] = Clearance in CD1 mouse at 1 mg/kg, iv measured after 0.083 to 24 hrs by UHPLC-TOF method; type: ADME, organism-based; conditions: in vivo, time 0.083-24 hrs
[33] = Half life in Beagle dog hepatocytes at 3 uM assessed per million cells measured up to 60 mins by LC-MS/MS analysis; type: ADME, cell-based, Canis lupus familiaris, Hepatocyte
[34] = Volume of distribution at steady state in Sprague-Dawley rat at 1 mg/kg, iv administered […] measured after 0.02 to 24 hrs by tandem liquid chromatography/mass spectrometry; type: ADME, organism-based; conditions: in vivo, time 0.02-24 hrs, read-out: Vdss
Outline: (§3)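 Male Sprague–Dawley rats (200–250 g), 3 per route. IV bolus at 1 mg/kg, 1 mg/mL in 40:60 dimethylacetamide/saline; oral gavage at 5 or 10 mg/kg, 5 mg/mL in 1% methyl cellulose, 0.1% Tween 80 in water. Serial blood at 0.02–24 h (ten points) into heparin, spun at 4 °C, plasma frozen; acetonitrile protein precipitation, ESI LC-MS/MS with matrix curve and internal standards.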

Human orthopneumovirus [35] = assay: Antiviral activity against Respiratory syncytial virus A2 infected in African green monkey Vero cells by Plaque reduction assay; type: functional, organism-based
[36] = Oral bioavailability in Sprague-Dawley rat at 10 mg/kg administered via gavage measured after 0.02 to 24 hrs by tandem liquid chromatography/mass spectrometry; type: ADME, organism-based; conditions: in vivo, time 0.02-24 hrs; outline: as §3
[37] = Cytotoxicity against African green monkey Vero cells by MTT assay; type: cell-based; conditions: chlorocebus sabaeus; outline: as §1
[38] = Clearance in Sprague-Dawley rat at 1 mg/kg, iv administered […] measured after 0.02 to 24 hrs by tandem liquid chromatography/mass spectrometry; type: ADME, organism-based; conditions: in vivo, time 0.02-24 hrs
[39] = Intrinsic clearance in rat hepatocytes assessed per million cells at 3 uM measured up to 60 mins by LC-MS/MS analysis; type: ADME, cell-based, Hepatocyte; conditions: read-out: CLH
[40] = Cmax in Sprague-Dawley rat at 5 mg/kg, po administered via gavage measured after 0.02 to 24 hrs by tandem liquid chromatography/mass spectrometry; type: ADME, organism-based; parameters: route oral, dose 5 mg/kg, time upper 24 hrs, time lower 0.02 hrs; conditions: in vivo
Outline: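 Male Sprague–Dawley rats weighing 200–250 g, 3 per route, were used. The i.v. bolus was 1 mg/kg at 1 mg/mL in 40:60 dimethylacetamide/saline. Oral gavage doses were 5 or 10 mg/kg at 5 mg/mL in 1% methyl cellulose with 0.1% Tween 80. Heparinized blood was taken at 0.02–24 h (ten time points). Plasma was analyzed by LC-MS/MS after acetonitrile precipitation.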

[41] = Half life in Sprague-Dawley rat liver microsomes preincubated followed by NADPH addition and measured up to 45 mins by LC-MS/MS analysis; type: ADME, Microsome
[42] = Kinetic solubility of compound in PBS at 200 uM at pH 7.4 by LC-MS/LC-UV analysis; type: physicochemical; conditions: read-out: Kinetic_solubility
Outline: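 Compound added from DMSO into PBS pH 7.4; precipitation measured across a range of concentrations.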

[43] = Apparent permeability of compound in wild type MDCK at 10 uM incubated for 1 hr by LC-MS/MS assay; type: ADME, Canis lupus familiaris; conditions: dog

half-life [1]: 0.348 h
half-life [2]: 1.4 h
Tmax [3]: 0.5 h
half-life [4]: 1.7 h
intrinsic clearance (CLint) [5]: 66.4 µL/min
Papp A→B at 1 h, 10 µM ([6]; MDCK-MDR1): 0.4 ×10⁻⁶ cm/s
fraction unbound at 5 µM [7]: 0.548
half-life [8]: 3.1 h
F [9]: 163%
hepatocyte CLint at 3 µM [11]: 21.2 µL/min/1e6 cells
Cmax [12]: 505 ng/mL
Cmax [13]: 450 ng/mL
half-life at 3 µM [14]: 1.02 h
Vd [15]: 5.5 L/kg
Papp B→A at 1 h, 10 µM [16]: 40.6 ×10⁻⁶ cm/s
Tmax [17]: 1.7 h
hepatocyte CLint at 3 µM [18]: 7.1 µL/min/1e6 cells
solubility thermodynamic [19]: 1270 µM (≈ 534 µg/mL)
half-life [20]: 5.2 h
hepatocyte CLint at 3 µM [21]: 0.8 µL/min/1e6 cells
intrinsic clearance [22]: 0.4 µL/min
Microsomal intrinsic clearance [23]: 5.2 µL/min
bioavailability [24]: 39.4%
pEC50 (Human orthopneumovirus [25]): 8.62
efflux ratio at 1 h, 10 µM ([26]; MDCK-MDR1): 94
fraction unbound at 5 µM [27]: 0.399
clearance [28]: 19.2 mL/min/kg
half-life at 3 µM [29]: 3.28 h
half-life [30]: 55.8 h
fraction unbound at 5 µM [31]: 0.497
clearance [32]: 58 mL/min/kg
half-life at 3 µM [33]: > 16.7 h
SMILES: NCc1ccc2c(c1)nc(CN1C(=O)C3(CC3)c3ccc(F)cc31)n2C1CCOCC1
CC50 [10]: > 25 µM

intrinsic clearance (CLint) [5]: 50.7 µL/min
Papp ([6]; mdck-mdr1, 1 h, 10 µM): 0.75 10^-6 cm/s
fraction unbound at 5 µM [7]: 0.184
Vd [34]: 54.3 L/kg
pEC50 (Human orthopneumovirus [35]): 9.10
bioavailability [36]: 25%
solubility thermodynamic [19]: 176 µM (≈ 71.7 µg/mL)
intrinsic clearance [22]: 6.23 µL/min
Microsomal intrinsic clearance [23]: 45 µL/min
Ratio ([26]; mdck-mdr1, 1 h, 10 µM): 88
fraction unbound at 5 µM [27]: 0.333
clearance [38]: 174 mL/min/kg
fraction unbound at 5 µM [31]: 0.151
hepatocyte CLint at 3 µM [39]: 43.1 µL/min/1e6 cells
Cmax [40]: 44.2 ng/mL
SMILES: CC(C)CCn1c(CN2C(=O)C3(CC3)c3ccc(F)cc32)nc2cc(CN)ccc21
CC50 [37]: 3 µM

half-life [1]: 0.1 h
intrinsic clearance (CLint) [5]: 488 µL/min
fraction unbound at 5 µM [7]: 0.17
half-life [41]: > 1.48 h
pEC50 (Human orthopneumovirus [35]): 6.51
solubility kinetic at 200 µM [42]: 160 µM (≈ 66.8 µg/mL)
intrinsic clearance [22]: < 28 µL/min
Microsomal intrinsic clearance [23]: < 31 µL/min
fraction unbound at 5 µM [27]: 0.24
Papp at 1 h, 10 µM [43]: 11 ×10⁻⁶ cm/s
half-life [30]: > 1.67 h
fraction unbound at 5 µM [31]: 0.14
SMILES: CC(C)CCn1c(CN2C(=O)C3(CCCC3)c3ccncc32)nc2cc(CN)ccc21
CC50 [37]: 23.1 µM
